Laboratory results reported in article PMC4383763 (Journal of clinical pharmacology, 2013).

Legend:
[1] = subjects who received 2 months of cimetidine; cited from earlier work
[2] = tested on: APAP-induced liver injury in mice; conditions: cited from earlier work; for effect of drug vehicles on APAP-induced liver injury: mouse model
[3] = assumed for the prediction, no reference given; cited from earlier work
CYP2E1 = conditions: cited from earlier work
Cultured hepatocytes = conditions: in the presence of PG; cited from earlier work
[4] = Plasma propylene glycol concentration by GC-FID after APAP preparation; assay type: in vivo, human
Procedure, shortened: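 Crossover in volunteers given tablet or liquid APAP formulations (liquid contains 5% v/v PG), 15 mg/kg orally after a 1 h fast, on separate visits. Blood held refrigerated ≤24 h, then plasma separated by centrifugation and stored at -80 °C. PG was measured by GC-FID, first in 0–120 min samples from three subjects, then in all 30 min samples. LOD 5.0 mg/dL.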

Structure (SMILES): CN/C(=N/CCSCc1nc[nH]c1C)NC#N [cimetidine]
- urinary APAP-mercapturate following therapeutic APAP dosing [1]: decreased

Structure (SMILES): CN(C)C=O [dimethylformamide]
- effect of drug vehicles on APAP-induced liver injury [2]: protective

Structure (SMILES): CCO [ethanol]
- effect of drug vehicles on APAP-induced liver injury [2]: protective

Structure (SMILES): CC(O)CO (stereo not drawn) [PG, propylene glycol]
- hepatocellular damage following a toxic APAP dose ([2]; mice pretreated with the substance): reduced hepatocellular damage
- effect of drug vehicles on APAP-induced liver injury [2]: protective
- volume of distribution of PG [3]: 0.58 L/kg
- type of CYP2E1 inhibition (CYP2E1): competitive inhibitor
- susceptibility of cultured hepatocytes to APAP-induced necrosis (Cultured hepatocytes): less susceptible
- maximum PG concentration in plasma ([4]; 30-minute samples after liquid preparation): 9.1 mg/dL
- PG detected in 30-minute samples ([4]; following ingestion of the liquid preparation, limit of detection 5.0 mg/dL): 9 out of 15
- PG detected in samples ([4]; solid group, limit of detection 5.0 mg/dL): none

Structure (SMILES): C[S+](C)[O-] [dimethylsulfoxide]
- effect of drug vehicles on APAP-induced liver injury [2]: protective
